Reference: ChEMBL document CHEMBL4266010, “Synthesis, Biological Evaluation of Fluorescent 23-Hydroxybetulinic Acid Probes, and Their Cellular Localization Studies” (ACS Med Chem Lett, 2018)
pIC50: −log10 of the molar value. Activity calls are given as the source filed them. The rule behind the calls is not given here.

Experiments:
B16-F10 [1] = experiment: Antiproliferative activity against mouse B16F10 cells after 72 hrs by MTT assay; assay type: functional, cell-based; conditions: B16-F10, 72 h
Procedure, shortened: (§1)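 MTT assay on B16F10 mouse skin melanoma, MCF-7 human breast cancer and Helf human embryonic lung fibroblast cells. Doxorubicin served as reference. Values are mean ± SD of three independent experiments.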

[2] = Drug uptake in mouse B16F10 cells up to 50 uM after 1 hr by fluorescence microscopic method; assay type: ADME, cell-based; conditions: b16-f10, 1 h
Procedure, shortened: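 Live B16F10 cells stained 1 h with the unconjugated coumarin dye at up to 50 μM as control. Intracellular fluorescence examined by microscopy.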

MCF7 = experiment: Antiproliferative activity against human MCF7 cells after 72 hrs by MTT assay; assay type: functional, cell-based; conditions: MCF7, 72 h; procedure, shortened: as §1
[3] = Antiproliferative activity against HELF after 72 hrs by MTT assay; set-up: species or system Homo sapiens; procedure, shortened: as §1
B16-F10 [4] = experiment: Induction of mitochondrial membrane potential loss in mouse B16F10 cells at 15 uM after 48 hrs by JC-1 dye based flow cytometry (reference value: 1.79%); assay type: functional
Procedure, shortened: (§2)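 B16F10 cells incubated 48 h with parent acid (0, 7.5, 15, 30 μM) or probe (0, 1.5, 3.0, 6.0 μM), then stained with JC-1. Percentage of cells with collapsed mitochondrial membrane potential determined by flow cytometry.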

B16-F10 [5] = experiment: Induction of apoptosis in mouse B16F10 cells assessed as increase in Bax protein expression at 7.5 to 30 uM after 48 hrs by Western blot analysis; assay type: functional, cell-based
Procedure, shortened: (§3)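 B16F10 cells treated with parent acid (0, 7.5, 15, 30 μM) or probe (0, 1.5, 3.0, 6.0 μM). Bax, Bcl-2, cytochrome c, caspase 3 and caspase 9 detected by Western blot with GAPDH loading control. Band density normalized to GAPDH as relative expression. Values are mean ± SD of three independent experiments; P values for control vs treated.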

B16-F10 [6] = experiment: Induction of mitochondrial membrane potential loss in mouse B16F10 cells at 7.5 uM after 48 hrs by JC-1 dye based flow cytometry (reference value: 1.79%); assay type: functional; procedure, shortened: as §2
B16-F10 [7] = experiment: Induction of apoptosis in mouse B16F10 cells assessed as decrease in Bcl2 protein expression at 7.5 to 30 uM after 48 hrs by Western blot analysis; assay type: functional, cell-based; procedure, shortened: as §3
B16-F10 [8] = experiment: Induction of apoptosis in mouse B16F10 cells assessed as increase in caspase-9 protein expression at 7.5 to 30 uM after 48 hrs by Western blot analysis; assay type: functional, cell-based; procedure, shortened: as §3
B16-F10 [9] = experiment: Induction of mitochondrial membrane potential loss in mouse B16F10 cells at 30 uM after 48 hrs by JC-1 dye based flow cytometry (reference value: 1.79%); assay type: functional; procedure, shortened: as §2
B16-F10 [10] = experiment: Induction of apoptosis in mouse B16F10 cells assessed as increase in cytochrome-c protein expression at 7.5 to 30 uM after 48 hrs by Western blot analysis; assay type: functional, cell-based; procedure, shortened: as §3
B16-F10 [11] = experiment: Induction of apoptosis in mouse B16F10 cells assessed as increase in caspase-3 protein expression at 7.5 to 30 uM after 48 hrs by Western blot analysis; assay type: functional, cell-based; procedure, shortened: as §3
[12] = Drug uptake in mouse B16F10 cells after 15 mins by fluorescence microscopic method; assay type: ADME, cell-based; conditions: b16-f10, 0.25 h
Procedure, shortened: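 Live B16F10 cells incubated with the coumarin-labelled probe (10 μM among several concentrations) over a time course. Intracellular fluorescence imaged by fluorescence microscopy. Probe excitation/emission maxima 415/475 nm.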

B16-F10 [13] = experiment: Induction of apoptosis in mouse B16F10 cells assessed as increase in Bax protein expression at 1.5 to 6 uM after 48 hrs by Western blot analysis; assay type: functional, cell-based; procedure, shortened: as §3
[14] = Drug uptake in mouse B16F10 cell lysosomes at 4 uM after 1 hr by LysoTracker staining based confocal laser scanning microscopic method; assay type: ADME, subcellular, Lysosome; conditions: b16-f10, 1 h
Procedure, shortened: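 Live B16F10 cells co-stained with the coumarin probe at 4 μM and LysoTracker Red, with DAPI nuclear counterstain. Imaged by confocal microscopy, probe visualized as green and lysosomes as red.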

B16-F10 [15] = experiment: Induction of apoptosis in mouse B16F10 cells assessed as increase in cytochrome-c protein expression at 1.5 to 6 uM after 48 hrs by Western blot analysis; assay type: functional, cell-based; procedure, shortened: as §3
B16-F10 [16] = experiment: Induction of mitochondrial membrane potential loss in mouse B16F10 cells at 1.5 to 6 uM after 48 hrs by JC-1 dye based flow cytometry; assay type: functional, cell-based; procedure, shortened: as §2
[17] = Drug uptake in mouse B16F10 cells at 10 uM up to 240 mins mins by flow cytometry; assay type: ADME, cell-based; conditions: b16-f10, 4 h
Procedure, shortened: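 Live B16F10 cells incubated with 10 μM coumarin probe over a time course (0–120 min and beyond). Intracellular fluorescence intensity quantified by flow cytometry.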

B16-F10 [18] = experiment: Induction of apoptosis in mouse B16F10 cells assessed as decrease in Bcl2 protein expression at 1.5 to 6 uM after 48 hrs by Western blot analysis; assay type: functional, cell-based; procedure, shortened: as §3
B16-F10 [19] = experiment: Induction of apoptosis in mouse B16F10 cells assessed as increase in caspase-3 protein expression at 1.5 to 6 uM after 48 hrs by Western blot analysis; assay type: functional, cell-based; procedure, shortened: as §3
B16-F10 [20] = experiment: Induction of apoptosis in mouse B16F10 cells assessed as increase in caspase-9 protein expression at 1.5 to 6 uM after 48 hrs by Western blot analysis; assay type: functional, cell-based; procedure, shortened: as §3
[21] = Drug uptake in mouse B16F10 cell mitochondria at 4 uM after 1 hr by MitoTracker dye based confocal laser scanning microscopic method; assay type: ADME; conditions: b16-f10, 1 h
Procedure, shortened: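 Live B16F10 cells incubated 1 h with the coumarin probe at 4 μM together with MitoTracker. Imaged by confocal laser scanning microscopy with probe excitation at 415 nm (green) and MitoTracker […] at 579 nm (red). Colocalization read from overlay of the two channels.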

[22] = Drug uptake in mouse B16F10 cell nucleus at 4 uM after 1 hr by DAPI staining based confocal laser scanning microscopic method; assay type: ADME, subcellular; conditions: b16-f10, 1 h

Row | Compound | pIC50 (B16-F10 [1]) | pIC50 (MCF7) | pIC50 [3] | also measured
1 | CCN(CC)c1ccc2cc(C(=O)NCCNC(=O)CCC(=O)O)c(=O)oc2c1 | < 4.00 | – | – | Drug uptake [2]: Not Active
2 | C=C(C)[C@@H]1CC[C@]2(C(=O)O)CC[C@]3(C)[C@H](CC[C@@H]4[C@@]5(C)CC[C@H](O)[C@@](C)(COC(=O)CCCCCNC(=O)c6cc7ccc(N(CC)CC)cc7oc6=O)[C@@H]5CC[C@]43C)[C@@H]12 | 4.91 | 4.42 | 4.10 | –
3 | C=C(C)[C@@H]1CC[C@]2(C(=O)O)CC[C@]3(C)[C@H](CC[C@@H]4[C@@]5(C)CC[C@H](O)[C@@](C)(COC(=O)CCC(=O)OCCOC(=O)c6cc7ccc(N(CC)CC)cc7oc6=O)[C@@H]5CC[C@]43C)[C@@H]12 | 4.93 | 4.71 | 4.62 | –
4 | C=C(C)[C@@H]1CC[C@]2(C(=O)O)CC[C@]3(C)[C@H](CC[C@@H]4[C@@]5(C)CC[C@H](O)[C@@](C)(COC(=O)CCC(=O)NCCCCNC(=O)c6cc7ccc(N(CC)CC)cc7oc6=O)[C@@H]5CC[C@]43C)[C@@H]12 | 5.11 | 5.01 | 4.75 | –
5 | C=C(C)[C@@H]1CC[C@]2(C(=O)O)CC[C@]3(C)[C@H](CC[C@@H]4[C@@]5(C)CC[C@H](O)[C@@](C)(CO)[C@@H]5CC[C@]43C)[C@@H]12 | 4.61 | 4.68 | 4.50 | Activity (B16-F10 [4]): 22.85%; Activity (B16-F10 [5]): Active; Activity (B16-F10 [6]): 10.57%; Activity (B16-F10 [7]): Active; Activity (B16-F10 [8]): Active; Activity (B16-F10 [9]): 42.87%; Activity (B16-F10 [10]): Active; Activity (B16-F10 [11]): Active
6 | C=C(C)[C@@H]1CC[C@]2(C(=O)O)CC[C@]3(C)[C@H](CC[C@@H]4[C@@]5(C)CC[C@H](O)[C@@](C)(COC(=O)CCC(=O)OCCNC(=O)c6cc7ccc(N(CC)CC)cc7oc6=O)[C@@H]5CC[C@]43C)[C@@H]12 | 4.98 | 4.74 | 4.60 | –
7 | C=C(C)[C@@H]1CC[C@]2(C(=O)O)CC[C@]3(C)[C@H](CC[C@@H]4[C@@]5(C)CC[C@H](O)[C@@](C)(COC(=O)CCC(=O)NCCNC(=O)c6cc7ccc(N(CC)CC)cc7oc6=O)[C@@H]5CC[C@]43C)[C@@H]12 | 5.39 | 5.20 | 4.93 | Drug uptake [12]: Dose-dependent effect; Activity (B16-F10 [13]): Active; Drug uptake [14]: Not Active; Activity (B16-F10 [15]): Active; Activity (B16-F10 [16]): Active; Drug uptake [17]: Active; Activity (B16-F10 [18]): Active; Activity (B16-F10 [19]): Active; Activity (B16-F10 [20]): Active; Drug uptake [21]: Active; Drug uptake [22]: Not Active
8 | C=C(C)[C@@H]1CC[C@]2(C(=O)O)CC[C@]3(C)[C@H](CC[C@@H]4[C@@]5(C)CC[C@H](O)[C@@](C)(COC(=O)CCC(=O)NCCOC(=O)c6cc7ccc(N(CC)CC)cc7oc6=O)[C@@H]5CC[C@]43C)[C@@H]12 | 4.94 | 4.70 | 4.62 | –
9 | C=C(C)[C@@H]1CC[C@]2(C(=O)O)CC[C@]3(C)[C@H](CC[C@@H]4[C@@]5(C)CC[C@H](O)[C@@](C)(COC(=O)CCC(=O)OCCOCCOC(=O)c6cc7ccc(N(CC)CC)cc7oc6=O)[C@@H]5CC[C@]43C)[C@@H]12 | 4.45 | 4.52 | 4.67 | –
10 | COc1cccc2c1C(=O)c1c(O)c3c(c(O)c1C2=O)C[C@@](O)(C(=O)CO)C[C@@H]3O[C@H]1C[C@H](N)[C@H](O)[C@H](C)O1 [DOXORUBICIN] | 6.72 | 6.82 | 6.68 | –
11 | C=C(C)[C@@H]1CC[C@]2(C(=O)O)CC[C@]3(C)[C@H](CC[C@@H]4[C@@]5(C)CC[C@H](O)[C@@](C)(COC(=O)COCCOCCNC(=O)c6cc7ccc(N(CC)CC)cc7oc6=O)[C@@H]5CC[C@]43C)[C@@H]12 | 5.28 | 5.09 | 4.96 | –
12 | C=C(C)[C@@H]1CC[C@]2(C(=O)O)CC[C@]3(C)[C@H](CC[C@@H]4[C@@]5(C)CC[C@H](O)[C@@](C)(COC(=O)CCCNC(=O)c6cc7ccc(N(CC)CC)cc7oc6=O)[C@@H]5CC[C@]43C)[C@@H]12 | 4.95 | 4.74 | 4.56 | –
13 | C=C(C)[C@@H]1CC[C@]2(C(=O)O)CC[C@]3(C)[C@H](CC[C@@H]4[C@@]5(C)CC[C@H](O)[C@@](C)(COC(=O)CCC(=O)OCCOCCOCCOC(=O)c6cc7ccc(N(CC)CC)cc7oc6=O)[C@@H]5CC[C@]43C)[C@@H]12 | 4.52 | 4.62 | 4.71 | –
